NA, Emax and EC50 data for 33 compounds are collected here from ChEMBL document CHEMBL1145035, “Design of selective peptidomimetic agonists for the human orphan receptor BRS-3” (J Med Chem, 2003).

Assay [1] has as its target T1, Neuromedin-B receptor (Homo sapiens, UniProt P28336). Kind of assay: Effective concentration required against nueromedin B receptor (NMB-R) in CHO cells by using FLIPR assay. Format: functional, cell-based. Put shortly:
(§1)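 Intracellular Ca2+ mobilization was read by FLIPR in CHO cells transfected with the human receptor. NMB was the reference for NMB-R and GRP for GRP-R. EC50 values (±SEM) come from independent concentration–response curves, 4 to 30 per compound depending on the series.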
Target sequence in this assay (P28336 whole entry, looked up): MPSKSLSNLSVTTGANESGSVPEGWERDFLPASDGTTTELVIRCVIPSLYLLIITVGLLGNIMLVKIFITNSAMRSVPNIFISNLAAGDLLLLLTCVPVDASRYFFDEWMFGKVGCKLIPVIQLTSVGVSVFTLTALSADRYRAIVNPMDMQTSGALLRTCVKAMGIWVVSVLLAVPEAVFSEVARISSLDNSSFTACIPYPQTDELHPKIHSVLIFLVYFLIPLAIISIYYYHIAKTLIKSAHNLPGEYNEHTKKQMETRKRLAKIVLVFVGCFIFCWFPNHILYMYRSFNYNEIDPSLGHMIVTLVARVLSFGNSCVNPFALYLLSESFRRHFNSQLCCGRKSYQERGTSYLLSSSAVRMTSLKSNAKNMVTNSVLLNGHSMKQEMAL

Assay [2] in a line: Emax.
The target in assay [3] is T2, Gastrin-releasing peptide receptor (Homo sapiens, UniProt P30550). Description: Effective concentration required against gastrin releasing peptide receptor (GRP-R) in CHO cells by using FLIPR assay. Format: functional, cell-based. In a few lines: as §1
Target sequence in this assay (P30550 whole entry, looked up): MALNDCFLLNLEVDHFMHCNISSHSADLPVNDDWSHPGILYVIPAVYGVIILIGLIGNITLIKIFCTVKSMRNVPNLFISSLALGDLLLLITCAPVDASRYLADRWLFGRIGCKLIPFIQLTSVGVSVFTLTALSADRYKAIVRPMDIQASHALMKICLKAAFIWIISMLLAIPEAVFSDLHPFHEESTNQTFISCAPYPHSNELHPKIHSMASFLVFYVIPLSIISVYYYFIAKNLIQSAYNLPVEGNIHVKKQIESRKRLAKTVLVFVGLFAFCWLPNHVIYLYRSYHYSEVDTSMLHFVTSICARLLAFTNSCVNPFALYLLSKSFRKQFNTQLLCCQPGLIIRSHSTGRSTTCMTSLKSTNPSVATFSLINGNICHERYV
In assay [4] the target is T3, Bombesin receptor subtype-3 (Homo sapiens, UniProt P32247).
T3 sequence (P32247 whole entry): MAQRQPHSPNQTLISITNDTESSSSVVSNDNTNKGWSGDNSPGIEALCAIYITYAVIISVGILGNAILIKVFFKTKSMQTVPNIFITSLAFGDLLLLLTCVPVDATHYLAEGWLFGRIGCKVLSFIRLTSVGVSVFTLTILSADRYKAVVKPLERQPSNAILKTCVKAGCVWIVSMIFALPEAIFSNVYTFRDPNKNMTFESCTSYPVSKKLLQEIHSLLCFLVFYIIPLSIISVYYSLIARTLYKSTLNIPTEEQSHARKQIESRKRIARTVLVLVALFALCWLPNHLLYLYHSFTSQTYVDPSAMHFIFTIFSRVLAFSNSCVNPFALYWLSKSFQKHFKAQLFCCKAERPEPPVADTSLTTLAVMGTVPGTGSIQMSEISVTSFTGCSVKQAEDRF
Kind of assay: Effective concentration required against human bombesin receptor 3 (BRS-3) in CHO cells by using FLIPR assay. Format: functional, cell-based.

For assay [5], the target named is T1, Neuromedin-B receptor. Description: Effective concentration required against nueromedin B receptor (NMB-R) in CHO cells by using FLIPR assay. It counts as functional, cell-based. In a few lines: as §1
Target sequence in this assay (P28336 whole entry): as the sequence (P28336 whole entry, looked up) above
The target in assay [6] is T2, Gastrin-releasing peptide receptor. Description: Effective concentration required against gastrin releasing peptide receptor (GRP-R) in CHO cells by using FLIPR assay. It counts as functional, cell-based.
Target sequence in this assay (P30550 whole entry): as the sequence (P30550 whole entry, looked up) above

Active and inactive are the calls of the source. The rule behind the calls is not given here. Peptide text beside a SMILES is read from it. * marks the point of attachment. NHPhenethyl = c1ccc(CCN*)cc1; PhAc = O=C(Cc1ccccc1)*

Take `NC(=O)CC[C@H](NC(=O)Cc1cc2ccccc2[nH]1)C(=O)N[C@@H](Cc1c[nH]c2ccccc12)C(=O)NCCc1ccccc1`: the NA entry in assay [1] and in assay [3] was “inactive” throughout. In assay [2], this compound displayed an Emax of 82.

For the compound `C[C@H](NCCc1ccccc1)C(=O)N[C@@H](Cc1c[nH]c2ccccc12)C(=O)NCCc1ccccc1`, the NA result in assay [1] and in assay [3] was “inactive” throughout. The compound further registered an Emax in assay [2] of 82.

A word on the EC50: it is the concentration needed to bring the measured effect to its halfway point. `O=C(N/N=C/c1ccc(Cl)cc1)NC(Cc1c[nH]c2ccccc12)C(=O)NCCc1ccccc1` (centres undefined) gave a half-maximal effective concentration (EC50) in assay [4] of 2700 nM. In addition, the NA entry in assay [1] and in assay [3] was “inactive” each time. Besides, the Emax in assay [2] came to 78.

Compound `C[C@H](NC(=O)Cc1ccccc1)C(=O)N[C@@H](Cc1c[nH]c2ccccc12)C(=O)NCCc1ccccc1` (PhAc-Ala-Trp-NHPhenethyl) registered an EC50 in assay [4] of 2.1 nM. Also, the NA result in assay [1] and in assay [3] was “inactive” in each case. The same compound returned an Emax in assay [2] of 71.

Consider `O=C(N/N=C/c1ccco1)NC(Cc1c[nH]c2ccccc12)C(=O)NCCc1ccccc1` (centres undefined), for which, in assay [4], a half-maximal response (EC50) required 1.5 nM. In addition, the NA entry in assay [1] and in assay [3] was “inactive” in each case. The Emax in assay [2] was 94.

For the compound `C[C@H](NC(=O)Cc1ccc2c(c1)OCO2)C(=O)N[C@@H](Cc1c[nH]c2ccccc12)C(=O)NCCc1ccccc1`, a half-maximal response in assay [4] (EC50) required 7.8 nM. Moreover, the NA result in assay [1] and in assay [3] was “inactive” in each case. This compound had an Emax in assay [2] of 75.

In the case of `C[C@H](NC(=O)Cc1cc2ccccc2[nH]1)C(=O)N[C@@H](Cc1c[nH]c2ccccc12)C(=O)NCCc1ccccc1`, the EC50 in assay [4] worked out at 79 nM. The NA result in assay [1] and in assay [3] was “inactive” in each case. For the same compound, in assay [2], the Emax amounted to 69.

For the compound `O=C(NNCc1ccco1)NC(Cc1c[nH]c2ccccc12)C(=O)NCCc1ccccc1` (centres undefined), the EC50 in assay [4] was determined as 24 nM. Moreover, the NA entry in assay [1] and in assay [3] was “inactive” each time. The same compound returned an Emax in assay [2] of 96.

Take `O=C(Cc1cc2ccccc2[nH]1)NNC(=O)NC(Cc1c[nH]c2ccccc12)C(=O)NCCc1ccccc1` (centres undefined): the NA entry in assay [1] and in assay [3] was “inactive” in each case. In assay [2], the Emax was 84.

In assay [4], `O=C(NNCc1ccc(Cl)cc1)NC(Cc1c[nH]c2ccccc12)C(=O)NCCc1ccccc1` (centres undefined) gave an EC50 of 6 nM. The NA result in assay [1] and in assay [3] was “inactive” each time. In assay [2], the Emax came to 83.

In the case of `O=C(CNCCc1ccccc1)NC(Cc1c[nH]c2ccccc12)C(=O)NCCc1ccccc1` (centres undefined), the NA entry in assay [1] and in assay [3] was “inactive” each time. For the same compound, the Emax in assay [2] stood at 92.

The compound `O=C(CN1CCN(Cc2ccccc2)CC1)NC(Cc1c[nH]c2ccccc12)C(=O)NCCc1ccccc1` (centres undefined) gave an EC50 in assay [4] of 70 nM. Moreover, the NA result in assay [1] and in assay [3] was “inactive” each time. In addition, the Emax in assay [2] came out at 90.

In assay [4], `C[C@H](NCc1ccc(Cl)cc1)C(=O)N[C@@H](Cc1c[nH]c2ccccc12)C(=O)NCCc1ccccc1` yielded a 50% effective concentration (EC50) of 4 nM. The NA result in assay [1] and in assay [3] was “inactive” in each case. In assay [2], this compound gave an Emax of 83.

As for `O=C(CC1NCCc2ccccc21)NNC(=O)N[C@H](Cc1c[nH]c2ccccc12)C(=O)NCCc1ccccc1` (some centres undefined), the EC50 in assay [4] came to 19 nM. Besides, the NA entry in assay [1] and in assay [3] was “inactive” throughout. For the same compound, the Emax in assay [2] was 91.

Consider `O=C(Cc1ccc(Cl)cc1)NNC(=O)NC(Cc1c[nH]c2ccccc12)C(=O)NCCc1ccccc1` (centres undefined), for which the NA result in assay [1] and in assay [3] was “inactive” throughout. This compound also had an Emax in assay [2] of 89.

Turning to `O=C(N/N=C/c1ccc(-c2cccs2)cc1)NC(Cc1c[nH]c2ccccc12)C(=O)NCCc1ccccc1` (centres undefined), a half-maximal effect in assay [4] (EC50) was put at 7900 nM. Besides, the NA result in assay [1] and in assay [3] was “inactive” in each case. The same compound gave an Emax in assay [2] of 58.

`O=C(NNCc1ccccc1)NC(Cc1c[nH]c2ccccc12)C(=O)NCCc1ccccc1` (centres undefined) displayed a concentration for a half-maximal effect (EC50) in assay [4] of 15 nM. In addition, the NA entry in assay [1] and in assay [3] was “inactive” each time. In assay [2], the Emax was found to be 81.

As for `O=C(Cc1ccccc1)NNC(=O)NC(Cc1c[nH]c2ccccc12)C(=O)NCCc1ccccc1` (centres undefined), the NA entry in assay [1] and in assay [3] was “inactive” each time. The same compound yielded an Emax in assay [2] of 86.

For `O=C(CNCc1ccccc1)NC(Cc1c[nH]c2ccccc12)C(=O)NCCc1ccccc1` (centres undefined), the NA entry in assay [1] and in assay [3] was “inactive” throughout. The compound further had an Emax in assay [2] of 87.

Turning to `O=C(Cc1cccnc1)NNC(=O)NC(Cc1c[nH]c2ccccc12)C(=O)NCCc1ccccc1` (centres undefined), the response in assay [4] was half-maximal at 1.4 nM (EC50). Besides, the NA entry in assay [1] and in assay [3] was “inactive” throughout. The Emax in assay [2] was determined as 102.

With `CSCC[C@H](NC(=O)[C@H](CC(C)C)NC(=O)[C@H](Cc1c[nH]cn1)NC(=O)CNC(=O)[C@@H](NC(=O)[C@H](C)NC(=O)[C@H](Cc1c[nH]c2ccccc12)NC(=O)[C@H](Cc1c[nH]cn1)NC(=O)[C@H](CC(N)=O)NC(=O)CNC(=O)[C@H](CCCN=C(N)N)NC(=O)[C@@H]1CCCN1C(=O)[C@H](Cc1ccc(O)cc1)NC(=O)[C@H](CCSC)NC(=O)[C@H](CCCCN)NC(=O)[C@@H](NC(=O)[C@H](CC(C)C)NC(=O)[C@@H](NC(=O)[C@@H](NC(=O)CNC(=O)CNC(=O)CNC(=O)[C@H](C)NC(=O)[C@@H]1CCCN1C(=O)[C@H](CC(C)C)NC(=O)[C@@H]1CCCN1C(=O)[C@@H](N)C(C)C)[C@@H](C)O)C(C)C)[C@@H](C)O)C(C)C)C(N)=O`, the EC50 was 3200 nM in assay [5], 6400 nM in assay [4] and 34 nM in assay [6].

In the case of `O=C(CNCc1ccc(Cl)cc1)NC(Cc1c[nH]c2ccccc12)C(=O)NCCc1ccccc1` (centres undefined), the NA entry in assay [1] and in assay [3] was “inactive” each time. In addition, the Emax in assay [2] is 81.

`C[C@H](NC(=O)CC1NCCc2ccccc21)C(=O)N[C@@H](Cc1c[nH]c2ccccc12)C(=O)NCCc1ccccc1` (some centres undefined) yielded an EC50 in assay [4] of 310 nM. Besides, the NA entry in assay [1] and in assay [3] was “inactive” throughout. In assay [2], this compound returned an Emax of 69.

In the case of `C[C@H](NC(=O)Cc1cccnc1)C(=O)N[C@@H](Cc1c[nH]c2ccccc12)C(=O)NCCc1ccccc1`, the NA result in assay [1] and in assay [3] was “inactive” each time. In assay [2], this compound showed an Emax of 74.

In turn, `O=C(CC1NCCc2ccccc21)NNC(=O)NC(Cc1c[nH]c2ccccc12)C(=O)NCCc1ccccc1` (centres undefined) displayed a 50% effective concentration (EC50) in assay [4] of 9.3 nM. For the same compound, the NA result in assay [1] and in assay [3] was “inactive” throughout. Further, the Emax in assay [2] was determined as 95.

`C[C@H](NC(=O)CCc1ccc(Cl)cc1)C(=O)N[C@@H](Cc1c[nH]c2ccccc12)C(=O)NCCc1ccccc1` had a concentration giving a half-maximal response (EC50) in assay [4] of 6400 nM. Moreover, the NA result in assay [1] and in assay [3] was “inactive” throughout. In addition, the Emax in assay [2] stood at 30.

In the case of `O=C(CN1CCC(Cc2ccccc2)CC1)NC(Cc1c[nH]c2ccccc12)C(=O)NCCc1ccccc1` (centres undefined), a half-maximal effect in assay [4] (EC50) was put at 30 nM. Besides, the NA result in assay [1] and in assay [3] was “inactive” each time. In assay [2], this compound registered an Emax of 84.

`O=C(CNCc1cccnc1)NC(Cc1c[nH]c2ccccc12)C(=O)NCCc1ccccc1` (centres undefined): the NA result in assay [1] and in assay [3] was “inactive” each time. The Emax in assay [2] came to 82.

`NC(=O)CC[C@H](NC(=O)CCc1ccc(Cl)cc1)C(=O)N[C@@H](Cc1c[nH]c2ccccc12)C(=O)NCCc1ccccc1` came in with an EC50 in assay [4] of 230 nM. The NA entry in assay [1] and in assay [3] was “inactive” in each case. The compound also showed an Emax in assay [2] of 68.

The compound `C[C@H](NCc1ccccc1)C(=O)N[C@@H](Cc1c[nH]c2ccccc12)C(=O)NCCc1ccccc1` came in with an EC50 in assay [4] of 46 nM. The NA entry in assay [1] and in assay [3] was “inactive” in each case. In assay [2], this compound came in with an Emax of 86.

In the case of `C[C@H](NC(=O)Cc1ccc(Cl)cc1)C(=O)N[C@@H](Cc1c[nH]c2ccccc12)C(=O)NCCc1ccccc1`, the 50% effective concentration (EC50) in assay [4] is 140 nM. Moreover, the NA entry in assay [1] and in assay [3] was “inactive” in each case. Further, in assay [2], the Emax came to 75.

Take `NC(=O)CC[C@H](NC(=O)[C@H](N)Cc1ccccc1)C(=O)N[C@@H](Cc1c[nH]c2ccccc12)C(=O)NCCc1ccccc1`: the EC50 in assay [4] stood at 710 nM. Besides, the NA result in assay [1] and in assay [3] was “inactive” each time.

For `CSCC[C@H](NC(=O)[C@H](Cc1ccccc1)NC(=O)[C@H](Cc1cnc[nH]1)NC(=O)CNC(=O)[C@@H](NC(=O)[C@H](C)NC(=O)[C@H](Cc1c[nH]c2ccccc12)NC(=O)[C@H](CC(C)C)NC(=O)[C@H](CC(N)=O)NC(=O)CN)[C@@H](C)O)C(N)=O`, the EC50 is 120 nM in assay [5], 4500 nM in assay [4] and 41 nM in assay [6].
